Here are results for six molecules from ChEMBL document CHEMBL1212832, “Antiprotozoal steroidal saponins from the marine sponge Pandaros acanthifolium” (J Nat Prod, 2010).

Calls of active or inactive are those of the source. No cut-off for these calls is given here. Where only a bound is given, the exact number is not on record here.

For series [1], the target named is T1, Fatty acid synthase (Plasmodium falciparum) (UniProt Q965D7).
T1 sequence (whole entry): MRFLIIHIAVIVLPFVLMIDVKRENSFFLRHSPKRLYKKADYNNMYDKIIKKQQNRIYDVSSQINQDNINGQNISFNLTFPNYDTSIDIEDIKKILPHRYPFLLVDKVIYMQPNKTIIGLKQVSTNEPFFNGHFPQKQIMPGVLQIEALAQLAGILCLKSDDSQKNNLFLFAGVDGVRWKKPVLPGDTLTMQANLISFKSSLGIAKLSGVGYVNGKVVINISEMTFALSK
Kind of series: Inhibition of Plasmodium falciparum recombinant FabZ at 20 ug/mL by spectrophotometric analysis.

Series [2] concerns L6. Kind of series: Cytotoxicity against rat L6 cells after 72 hrs by Alamar blue assay. The settings on record: l6, 72 h. The series is classed as cell-based. The essentials: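 4 × 10^4 L6 cells per well in RPMI 1640 with 10% FBS and L-glutamine, exposed 72 h to seven 3-fold dilutions (90–0.12 µg/mL). Resazurin (Alamar Blue) added for 2 h, fluorescence read at ex 536/em 588 nm.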
On the technique in general: The colour change of resazurin is a common sign of viable cells or microbes.

Series [3] deals with Leishmania donovani. As to the kind of experiment: Ratio of miltefosine IC50 to compound IC50 for Leishmania donovani (MHOM/ET/67/L82) amastigotes.
For series [4], the system named is Plasmodium falciparum. As to the kind of experiment: Antimalarial activity against chloroquine and pyrimethamine-resistant Plasmodium falciparum K1 assessed as inhibition of [3H]hypoxanthine incorporation after 48 hrs by scintillation counting. Format: functional, organism-based. Put shortly:
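K1 strain (chloroquine- and pyrimethamine-resistant) cultured in RPMI 1640 with 5% Albumax II, 0.2% w/v glucose, 0.03% L-glutamine. Two-fold dilution series from DMSO stocks, final DMSO ≤0.25%. 48 h at 37 °C, then 0.1 µCi [3H]-hypoxanthine added and incubated 24 h more. Freeze-stopped at -80 °C, harvested onto glass fiber filters, scintillation counted. IC50 calculated. Chloroquine as standard.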

Series [5] concerns the target T2, 3-oxoacyl-acyl-carrier protein reductase (Plasmodium falciparum) (UniProt Q965D6).
T2 sequence (whole entry): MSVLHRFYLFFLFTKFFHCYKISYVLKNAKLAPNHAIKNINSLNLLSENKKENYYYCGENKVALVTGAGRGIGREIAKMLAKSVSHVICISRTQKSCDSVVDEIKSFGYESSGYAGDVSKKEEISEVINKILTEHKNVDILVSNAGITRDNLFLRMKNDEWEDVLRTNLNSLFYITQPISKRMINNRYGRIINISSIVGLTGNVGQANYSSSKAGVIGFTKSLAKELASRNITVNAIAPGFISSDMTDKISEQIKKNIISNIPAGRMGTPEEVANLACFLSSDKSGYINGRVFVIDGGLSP
As to the kind of experiment: Inhibition of Plasmodium falciparum recombinant FabG at 20 ug/mL by spectrophotometric analysis.

Series [6] has as its system Trypanosoma brucei rhodesiense. Kind of series: Trypanocidal activity against Trypanosoma brucei rhodesiense STIB 900 after 72 hrs. The settings on record: STIB 900, 72 h. Format: functional, organism-based. The essentials:
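Bloodstream forms (10^4 per well) in MEM with 25 mM HEPES, extra glucose, non-essential amino acids, 2-mercaptoethanol, pyruvate and 15% heat-inactivated horse serum; seven 3-fold dilutions from 90 to 0.12 µg/mL, 72 h at 37 °C, 5% CO2. Resazurin added for 2–4 h, fluorescence at ex 536/em 588 nm; melarsoprol as standard.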

For series [7], the system named is Trypanosoma cruzi. As to the kind of experiment: Trypanocidal activity against trypomastigote form of Trypanosoma cruzi Tulahuen infected in rat L6 cells after 96 hrs. Format: functional, organism-based. The following applies: L6, 96 h. Put shortly: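 L6 cells seeded at 2000 per well in RPMI 1640 with 10% FBS, 2 mM L-glutamine; after 24 h, 5000 trypomastigotes of the LacZ-expressing C2C4 line added. After 48 h, medium replaced with seven 3-fold dilutions (90–0.12 µg/mL) for 96 h.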

Series [8] in a line: Inhibition of Plasmodium falciparum recombinant FabI at 20 ug/mL by spectrophotometric analysis.
Series [9] relates to Leishmania donovani. Kind of series: Antileishmanial activity against Leishmania donovani (MHOM/ET/67/L82) amastigotes after 72 hrs. The series is classed as functional, organism-based. The settings on record: MHOM/ET/67/L82, 72 h.

Broadly, the IC50 is the concentration needed to halve the response being measured. As for `CC[C@@H](C(=O)C[C@@H](C)C1=C(O)C(=O)[C@@H]2C3=CC[C@H]4C[C@@H](O[C@@H]5O[C@H](C(=O)OC)[C@@H](O)[C@H](O[C@@H]6OC[C@@H](O)[C@H](O)[C@H]6O)[C@H]5O)CC[C@]4(C)[C@H]3CC[C@]12C)C(C)C` [METHYL ESTER PANDAROSIDE G], the outcome in [1], in series [5] and in [8] was inactive. The molecule further yielded an Activity in [2] of 0.22 µM. Further, the “Ratio IC50” value in [3] is 10. Further, the IC50 in series [4] came out at 0.39 µM; in series [6], 0.038 µM; in [7] it was 0.77 µM; in series [9] it was 0.051 µM.

With `C=C(C(=O)C[C@@H](C)C1=C(O)C(=O)[C@@H]2C3=C(CC[C@]12C)[C@@]1(C)CC[C@H](O[C@@H]2O[C@H](C(=O)O)[C@@H](O)[C@H](O[C@@H]4OC[C@@H](O)[C@H](O)[C@H]4O)[C@H]2O)C[C@@H]1CC3)C(C)C` [PANDAROSIDE E], the result in [1], in [5] and in [8] was inactive. For the same molecule, the Activity in series [2] is 40.9 µM. Also, the IC50 in [4] came to 13.8 µM; in series [6], 9.4 µM; in series [7] it was 71.6 µM; in [9], 15.9 µM.

Take `CC(C)[C@@H](C)C(=O)C[C@@H](C)C1=C(O)C(=O)[C@@H]2C3=C(CC[C@]12C)[C@@]1(C)CC[C@H](O[C@@H]2O[C@H](C(=O)O)[C@@H](O)[C@H](O[C@@H]4OC[C@@H](O)[C@H](O)[C@H]4O)[C@H]2O)C[C@@H]1CC3` [PANDAROSIDE F]: the result in series [1], in series [5] and in series [8] was inactive. The molecule also came in with an Activity in series [2] of 10.8 µM. Besides, the IC50 was found to be 5.7 µM in series [4], 2.4 µM in series [6], 20.3 µM in series [7] and 4.3 µM in [9].

Take `CC[C@@H](C(=O)C[C@@H](C)C1=C(O)C(=O)[C@@H]2C3=CC[C@H]4C[C@@H](O[C@@H]5O[C@H](C(=O)O)[C@@H](O)[C@H](O[C@@H]6OC[C@@H](O)[C@H](O)[C@H]6O)[C@H]5O)CC[C@]4(C)[C@H]3CC[C@]12C)C(C)C` [PANDAROSIDE G]: the result in series [1], in [5] and in series [8] was inactive. Moreover, in series [2], the Activity was determined as 5.4 µM. The concentration for half-maximal inhibition (IC50) in [4] came to 2.5 µM; in series [6], 0.8 µM; in series [7] it was 9.7 µM; in series [9], 1.3 µM.

With `CC[C@@H](C(=O)C[C@@H](C)C1=C(O)C(=O)[C@@H]2[C@@H]3CC[C@H]4C[C@@H](O[C@@H]5O[C@H](C(=O)O)[C@@H](O)[C@H](O[C@@H]6OC[C@@H](O)[C@H](O)[C@H]6O)[C@H]5O)CC[C@]4(C)[C@H]3CC[C@]12C)C(C)C` [PANDAROSIDE H], the outcome in series [1], in series [5] and in [8] was inactive. For the same molecule, in series [2], the Activity was > 120 µM. The IC50 was 22.8 µM in series [4], 68.4 µM in [6], > 120 µM in series [7] and 46.7 µM in series [9].

For the molecule `CC[C@@H](C(=O)C[C@@H](C)C1=C(O)C(=O)[C@@H]2[C@@H]3CC[C@H]4C[C@@H](O[C@@H]5O[C@H](C(=O)O)[C@@H](O[C@H]6O[C@H](C)[C@@H](O)[C@H](O)[C@@H]6O)[C@H](O)[C@H]5O)CC[C@]4(C)[C@H]3CC[C@]12C)C(C)C` [PANDAROSIDE I], the outcome in series [1], in series [5] and in [8] was inactive. Also, the Activity in [2] was > 120 µM. The IC50 in series [4] is > 25 µM; in [6], 19.2 µM; in [7], 70.8 µM; in series [9], 36 µM.
